Active and inactive are the calls of the source.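 The calls were made as follows, unless noted: active = duplicate-averaged activation above buffer control mean plus 5 SD of those controls; inactive = the rest.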
Legend:
[1] = nonspecific flux increase, KCNQ1-free cells – parental CHO cells, counter-screen for KCNQ1 potentiator project (AID 493006); conditions: parental CHO-K1 cells, FluxOR thallium flux, at 10 µM; active compounds read high;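 as to activation: fluorescence ratio of max minus min over baseline after K+ and Tl+ depolarization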
Method in brief: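 Assay system: parental CHO-K1 cells lacking KCNQ1, loaded with FluxOR thallium dye; timing: dye 90 min RT, compound 20 min RT; signal: kinetic thallium-flux fluorescence; repeats: duplicate wells per compound, percent values averaged; benchmarks: buffer and R-L3 controls; reagent: Potassium/thallium depolarization pulse; read-out: fluorescence change ratio scaled 0% buffer, 100% R-L3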

[2] = molecular target: Potassium voltage-gated channel subfamily KQT member 1 (Homo sapiens) (UniProt P51787); assay: enhancement of KCNQ1 channel thallium flux – FluxOR thallium flux, CHO cells, duplicates, confirmation (AID 493007;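 active = potentiation averaged over duplicate wells exceeding buffer-only control mean by more than 3 SD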;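 as to outcome: cells depolarized by a potassium plus thallium sulfate stimulus after compound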); conditions: KCNQ1 cell line, FluxOR thallium flux fluorescence, at 10 µM; active compounds read high, % of reference activator effect, buffer zero
Chain of Potassium voltage-gated channel subfamily KQT member 1 (Homo sapiens) (P51787 whole entry, looked up): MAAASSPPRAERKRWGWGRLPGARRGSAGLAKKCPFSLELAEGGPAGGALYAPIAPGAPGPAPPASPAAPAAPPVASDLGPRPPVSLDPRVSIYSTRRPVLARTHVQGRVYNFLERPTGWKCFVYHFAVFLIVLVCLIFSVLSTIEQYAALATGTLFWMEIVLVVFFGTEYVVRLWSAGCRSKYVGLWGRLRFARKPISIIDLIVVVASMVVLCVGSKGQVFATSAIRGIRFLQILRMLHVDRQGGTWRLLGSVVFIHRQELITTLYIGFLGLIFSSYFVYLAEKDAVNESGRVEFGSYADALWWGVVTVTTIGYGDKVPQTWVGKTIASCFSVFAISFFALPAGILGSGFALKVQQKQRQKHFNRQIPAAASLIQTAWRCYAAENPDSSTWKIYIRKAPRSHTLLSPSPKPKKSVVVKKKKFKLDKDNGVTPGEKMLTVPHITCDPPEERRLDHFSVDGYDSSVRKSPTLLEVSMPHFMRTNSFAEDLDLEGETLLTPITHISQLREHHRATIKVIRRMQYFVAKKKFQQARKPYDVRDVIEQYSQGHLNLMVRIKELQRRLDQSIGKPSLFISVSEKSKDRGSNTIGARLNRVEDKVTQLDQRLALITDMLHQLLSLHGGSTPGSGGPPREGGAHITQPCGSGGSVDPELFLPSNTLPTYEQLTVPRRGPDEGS
Method in brief: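 material = CHO cells stably expressing the KCNQ1 potassium channel | repeats = duplicate wells per compound | measure = percent activation between buffer and R-L3 responses | signal = FluxOR thallium-flux fluorescence, kinetic read | schedule = FluxOR dye loading 90 min, compound exposure 20 min, room temperature | control set = buffer and R-L3 controls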

[3] = molecular target: Potassium voltage-gated channel subfamily KQT member 2 (Rattus norvegicus) (UniProt O88943); assay: KCNQ2 thallium flux enhancement – KCNQ2-CHO-K1 cells, selectivity assay for KCNQ1 potentiator project (AID 493009;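 active = mean duplicate potentiation above the buffer control mean plus 5 SD of buffer wells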;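 also: assay conditions were tuned for KCNQ1 rather than KCNQ2 modulators; signal is max minus min fluorescence divided by baseline after thallium stimulus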); conditions: FluxOR thallium flux fluorescence, at 10 µM; active compounds read high, scaled: buffer 0, activator control 100
Chain of Potassium voltage-gated channel subfamily KQT member 2 (Rattus norvegicus) (O88943 whole entry, looked up): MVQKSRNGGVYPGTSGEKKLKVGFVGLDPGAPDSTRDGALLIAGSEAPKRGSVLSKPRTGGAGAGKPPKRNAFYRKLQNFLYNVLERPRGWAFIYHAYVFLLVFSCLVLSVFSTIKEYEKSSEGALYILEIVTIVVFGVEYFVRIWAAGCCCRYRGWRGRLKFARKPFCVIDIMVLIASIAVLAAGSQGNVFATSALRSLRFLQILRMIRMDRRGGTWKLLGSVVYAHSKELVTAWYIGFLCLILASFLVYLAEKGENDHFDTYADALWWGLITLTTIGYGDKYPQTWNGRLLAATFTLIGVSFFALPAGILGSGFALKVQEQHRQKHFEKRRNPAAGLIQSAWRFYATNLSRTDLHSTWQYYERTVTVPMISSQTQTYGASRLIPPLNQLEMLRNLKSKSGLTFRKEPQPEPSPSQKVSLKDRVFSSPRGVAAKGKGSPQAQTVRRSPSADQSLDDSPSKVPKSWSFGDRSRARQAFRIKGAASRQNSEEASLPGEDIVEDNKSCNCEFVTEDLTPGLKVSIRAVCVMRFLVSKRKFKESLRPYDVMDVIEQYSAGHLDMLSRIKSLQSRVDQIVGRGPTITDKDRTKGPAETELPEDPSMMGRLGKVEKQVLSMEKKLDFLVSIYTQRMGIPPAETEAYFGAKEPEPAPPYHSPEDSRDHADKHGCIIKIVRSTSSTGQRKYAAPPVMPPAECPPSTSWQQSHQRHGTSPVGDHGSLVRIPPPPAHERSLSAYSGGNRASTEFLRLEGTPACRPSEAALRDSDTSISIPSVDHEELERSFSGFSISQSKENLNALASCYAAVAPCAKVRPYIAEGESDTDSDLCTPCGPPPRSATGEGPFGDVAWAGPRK

[4] = molecular target: Potassium voltage-gated channel subfamily KQT member 1 (Homo sapiens) (UniProt P51787); assay: KCNQ1 activators by electrophysiology – IonWorks patch clamp, KCNQ1-CHO cells, orthogonal assay for KCNQ1 potentiator project, confirmation (AID 493184;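 active = current rise at least 3 SD above the untreated control mean in each of two repeat wells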;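 as to current potentiation: percent change of the same well's current before compound addition so 0% = no change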); conditions: automated patch clamp current, at 10 µM; active compounds read high
Method in brief: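 Assay system – CHO cells carrying KCNQ1 · Medium – pH 7.4 external bath · Probe or stimulus – depolarizing pulse to +40 mV from -90 mV · Compound dosing – one dose, 10 µM final · Measured by – automated perforated-patch electrophysiology · Measure – % potentiation of steady-state current relative to pre-compound · Repeats – two replicates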

SMILES	activation [1]	potentiation [2]	potentiation [3]	current potentiation [4]	outcome [1]	outcome [2]	outcome [3]	outcome [4]
Cc1[nH]n(-c2ccccc2)c(=O)c1N=Nc1nccs1	816% (active)	418% (active)	787% (active)	20.9% (active)				
O=C(NCc1cccc(Cl)c1)c1cccc(OC2CCN(C(=O)C3CC3)CC2)c1					inactive	inactive	inactive	inactive
O=C(NCc1ccccc1)c1onc(CSc2ccc(F)cc2)c1C(=O)NCCCN1CCOCC1					inactive	inactive	inactive	inactive
CCOC(=O)c1c(NS(C)(=O)=O)sc2c1CCC(C)C2 (centres undefined)	173% (active)	24.5% (active)	190% (active)					inactive
COC(=O)c1ccc(NC(=S)NC(=O)c2c(Cl)cnn2C)cc1	142% (active)	26% (active)					inactive	inactive
Cc1ccc(OCC(=O)NC(=S)Nc2ccc(Br)cn2)cc1		19.5% (active)			inactive		inactive	inactive
CC(C)C1=NN(C(=O)c2ccccc2)C(O)(C(C)(C)C)C1 (centres undefined)					inactive	inactive	inactive	inactive
CN(C)/C=N/S(=O)(=O)c1cccn1-c1ncc(C(F)(F)F)cc1Cl					inactive	inactive	inactive	inactive
c1csc(-c2csc3ncnc(NCCCN4CCOCC4)c23)c1					inactive	inactive	inactive	inactive
O=C(NC(=S)N1CCCCCC1)c1ccccc1					inactive	inactive	inactive	inactive
CC(C)(C)NC(=O)C(=O)NNC(=O)c1cccc(F)c1	201% (active)	87.5% (active)	228% (active)					inactive
O=C(O)c1ccccc1NS(=O)(=O)c1cccc(-n2sc3ccccc3c2=O)c1	154% (active)	18% (active)					inactive	inactive
O=C(CCC(=O)N1CCOc2ccc(Cl)cc21)NCCCN1CCN(c2ccccc2F)CC1					inactive	inactive	inactive	inactive
COc1ccc(-c2oc3ccccc3c(=O)c2OC(C)=O)cc1	144% (active)		161% (active)			inactive		inactive
Cc1ccccc1N(CC(=O)N/N=C/c1cc(C)n(-c2ccccc2C)c1C)S(C)(=O)=O					inactive	inactive	inactive	inactive
CCCNC(=O)C(=O)N/N=C/c1cccs1		24.5% (active)			inactive		inactive	inactive
O=C(NC(=S)Nc1ccc(N2CCCCC2)c(Cl)c1)c1cccs1	138% (active)	120% (active)	232% (active)					inactive
C/C(=N\NC(=O)c1cc2ccccc2cc1O)c1cc2ccccc2o1	706% (active)	478% (active)	746% (active)					inactive
Cc1cc(C)nc(NC(=O)/C=C/c2ccccc2Cl)n1					inactive	inactive	inactive	inactive
CC(=O)c1c(O)cc(C)n(-c2ccc(F)cc2)c1=O					inactive	inactive	inactive	inactive
O=C(NC(=S)Nc1ccccc1Cl)c1ccco1	140% (active)		146% (active)			inactive		inactive

SMILES	activation [1]	potentiation [2]	potentiation [3]	current potentiation [4]	outcome [1]	outcome [2]	outcome [3]	outcome [4]
N=c1ncn(Cc2ccccc2)c2nc(SCCOc3ccccc3)[nH]c12					inactive	inactive	inactive	inactive
CN(CC(=O)Nc1ccc(F)c(F)c1F)C(=O)CC1OC(=O)c2ccccc21 (centres undefined)					inactive	inactive	inactive	inactive
CCN(c1ccc(NS(=O)(=O)c2cc(Cl)ccc2Cl)cc1)C(C)C					inactive	inactive	inactive	inactive
CC1CN(C(=S)NC(=O)c2ccc(Cl)cc2)CC(C)O1 (centres undefined)	144% (active)	24% (active)	152% (active)					inactive
CC(C)(C)CC(C)(C)NC(=S)NC1CCN(Cc2ccccc2)CC1					inactive	inactive	inactive	inactive
O=C(NC(=S)NCCc1ccccc1)c1cccc(Cl)c1	182% (active)	141% (active)	342% (active)					inactive
O=C(NC(=S)NCc1ccccc1)c1ccc(Br)o1	434% (active)	313% (active)	510% (active)					inactive
COC(=O)C1CCCN1C(=O)COc1ccc(Cl)cc1Br (centres undefined)	152% (active)		158% (active)			inactive		inactive
COC(=O)c1cn(NC(=O)Cc2ccc(Cl)c(Cl)c2)c(=O)c2ccccc12			252% (active)		inactive	inactive		inactive
CCOC(=O)C(=NCC1CCCO1)NNc1ccccc1Cl (centres undefined)					inactive	inactive	inactive	inactive
CCN(CC)CCn1c(=S)[nH]c2cc(C(=O)NCc3ccc(C)cc3)ccc2c1=O					inactive	inactive	inactive	inactive
COc1ccccc1C(=O)NNC(=O)C(=O)NCc1ccccc1	188% (active)	59.5% (active)	218% (active)					inactive
Cc1nc2c(c3c1[nH]c1ccccc13)C(=O)CC(C)(C)C2					inactive	inactive	inactive	inactive
CCCCOC(=O)c1ccc(NC(=S)NC(=O)c2c(Cl)cnn2CC)cc1	208% (active)	196% (active)	298% (active)					inactive
Cc1noc(C)c1CSc1ncnc2sc(C)c(C)c12					inactive	inactive	inactive	inactive
CC1Oc2ccccc2OC1(O)c1ccccn1 (centres undefined)	142% (active)	26.5% (active)	142% (active)					inactive
O=c1c2cccnc2[nH]c(=S)n1CCC1=CCCCC1	258% (active)	64% (active)	229% (active)					inactive
Cc1ccc(C)c(NC(=S)NNC(=O)c2csc3c2CCC(C)C3)c1 (centres undefined)	242% (active)	116% (active)	322% (active)					inactive
Cc1ccc(S(=O)(=O)n2cccc2CO)cc1					inactive	inactive	inactive	inactive
CCOC(=O)c1sc2ncnc(NCc3ccco3)c2c1C	332% (active)	152% (active)	358% (active)					inactive
O=C(c1cc(COc2ccc3ncccc3c2)on1)N1CCCC(O)C1 (centres undefined)					inactive	inactive	inactive	inactive

SMILES	activation [1]	potentiation [2]	potentiation [3]	current potentiation [4]	outcome [1]	outcome [2]	outcome [3]	outcome [4]
Cc1ccc(Nc2c([N+](=O)[O-])ccc3nonc23)c(C)c1					inactive	inactive	inactive	inactive
CC(=O)Nc1ccc(/C=N/N2C(=O)NC(C)(c3ccc(OC(F)F)cc3)C2=O)cc1 (centres undefined)	219% (active)	100% (active)	234% (active)					inactive
C=CCNc1nnc(SCC(=O)N2CCC(C(N)=O)CC2)s1					inactive	inactive	inactive	inactive
Cc1cc(C)c2nc(NC(=O)c3cc(C)on3)sc2c1	174% (active)	36% (active)	166% (active)					inactive
Cc1ccccc1CC(=O)NC1CCN(Cc2ccccc2)CC1					inactive	inactive	inactive	inactive
O=C1OCCC1Sc1nc2ccccc2c(=O)n1Cc1ccc(F)cc1 (centres undefined)	158% (active)	44% (active)	169% (active)					inactive
CSC(=S)N/N=C/c1ccc(Br)cc1	172% (active)	38% (active)	179% (active)					inactive
CCCc1ccc2oc(C(=O)N(C)CCn3ccnc3C)c(C)c2c1					inactive	inactive	inactive	inactive
Cc1cccc(NC(=O)c2cccnc2)c1					inactive	inactive	inactive	inactive
CCOC(=O)c1sc(N2N=C(C)C(N=Nc3cccc(C)c3)C2=O)nc1C (centres undefined)		31% (active)	148% (active)		inactive			inactive
CCOC(=O)c1cccc(C(=O)Nc2nc3ccc(OC)cc3s2)n1					inactive	inactive	inactive	inactive
Cc1cc(/C=C2\SC(=Nc3ccc(F)cc3)NC2=O)c(C)n1-c1ccc(S(N)(=O)=O)cc1					inactive	inactive	inactive	inactive
COc1ccc(C)cc1NC(=O)C(=O)NNC(=O)c1ccco1	377% (active)	109% (active)	363% (active)					inactive
COc1ccc(S(=O)(=O)N2CCCC(C(=O)O)C2)cc1 (centres undefined)					inactive	inactive	inactive	inactive
CN1C=CC=C/C1=C1\SC(=S)N(Cc2ccccc2)C1=O					inactive	inactive	inactive	inactive
COc1ccc(C(=O)c2cc([N+](=O)[O-])ccc2N2CCOCC2)cc1					inactive	inactive	inactive	inactive
CCOc1ccc(NC(=O)CN(C)C(=O)C2CCN(c3ncnc4sc(C)c(C)c34)CC2)cc1OCC					inactive	inactive	inactive	inactive
NC(=S)n1[nH]c(-c2ccc([N+](=O)[O-])cc2)c(N=Nc2cccc(Cl)c2)c1=O	150% (active)	34.5% (active)	179% (active)					inactive
O=C(Nc1ccc(Cl)cn1)c1cccc(S(=O)(=O)N2CCOCC2)c1					inactive	inactive	inactive	inactive
